Data set [1] in a line: Cytotoxicity against mouse brain Primary embryonic cortical cell assessed as cell death at 2.5 uM incubated for 2 hrs by propidium iodide dye based spectrofluorometric analysis relative to control. Type of data set: toxicity. The method in brief:
(§1)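 Primary cortical cultures from E16.5 mouse embryo brains, trypsinized, plated on poly-D-lysine, grown in Neurobasal with glutamine, glucose, 5% horse serum and B27; compounds added at 4 DIV. Propidium iodide 30 μM; baseline F1 read 1 h after PI; ex 530/em 645 nm. Fmax after digitonin permeabilization. % death = 100×(Fn−F1)/(Fmax−F1); mean of three independent experiments.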

The nature of data set [2]: Cytotoxicity against mouse brain Primary embryonic cortical cell assessed as cell death at 5 uM incubated for 24 hrs by propidium iodide dye based spectrofluorometric analysis relative to control. Type of data set: toxicity. A digest of the protocol: as §1
The nature of data set [3]: Cytotoxicity against mouse brain Primary embryonic cortical cell assessed as cell death at 10 uM incubated for 4 hrs by propidium iodide dye based spectrofluorometric analysis relative to control. Type of data set: toxicity. A digest of the protocol: as §1
Data set [4] is described as follows: Cytotoxicity against mouse brain Primary embryonic cortical cell assessed as cell death at 5 uM incubated for 48 hrs by propidium iodide dye based spectrofluorometric analysis relative to control. Type of data set: toxicity. A digest of the protocol:
as §1

Data set [5] is described as follows: Cytotoxicity against mouse brain Primary embryonic cortical cell assessed as cell death at 10 uM incubated for 48 hrs by propidium iodide dye based spectrofluorometric analysis relative to control. Type of data set: toxicity. A digest of the protocol:
as §1

Data set [6] can be described thus: Cytotoxicity against mouse brain Primary embryonic cortical cell assessed as cell death at 30 uM incubated for 48 hrs by propidium iodide dye based spectrofluorometric analysis relative to control. Type of data set: toxicity. The method in brief:
as §1

Data set [7] is described as follows: Cytotoxicity against mouse brain Primary embryonic cortical cell assessed as cell death at 10 uM incubated for 24 hrs by propidium iodide dye based spectrofluorometric analysis relative to control. Type of data set: toxicity. A digest of the protocol: as §1
The nature of data set [8]: Cytotoxicity against mouse brain Primary embryonic cortical cell assessed as cell death at 30 uM incubated for 4 hrs by propidium iodide dye based spectrofluorometric analysis relative to control. Type of data set: toxicity. The method in brief: as §1
In data set [9] the test system is SH-SY5Y. Description: Neuroprotective activity against okadaic acid-induced cytotoxicity in human SH-SY5Y cells assessed as increase in cell viability at 50 uM incubated for 24 hrs by MTT assay. Type of data set: functional, cell-based. A digest of the protocol: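 SH-SY5Y cells grown in DMEM with 10% FBS and plated at 4.5×10^4 cells/well. Incubated 24 h at 37 °C, 5% CO2 with compound (0.1–50 μM) plus okadaic acid 100 nM. Viability by MTT, expressed as % of untreated cells; estradiol and PD38 as positive controls. Mean ± SD of three independent experiments; ANOVA with Dunnett's test.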
A general note: Tetrazolium dyes change colour on reduction, which living cells bring about.

A short description of data set [10]: Cytotoxicity against mouse brain Primary embryonic cortical cell assessed as cell death at 10 uM incubated for 3 hrs by propidium iodide dye based spectrofluorometric analysis relative to control. Type of data set: toxicity. A digest of the protocol: as §1
A short description of data set [11]: Cytotoxicity against mouse brain Primary embryonic cortical cell assessed as cell death at 5 uM incubated for 3 hrs by propidium iodide dye based spectrofluorometric analysis relative to control. Type of data set: toxicity. A digest of the protocol:
as §1

Data set [12] is described as follows: Cytotoxicity against mouse brain Primary embryonic cortical cell assessed as cell death at 2.5 uM incubated for 5 hrs by propidium iodide dye based spectrofluorometric analysis relative to control. Type of data set: toxicity. The method in brief:
as §1

Molecules are shown by their SMILES. Active and inactive are the calls of the source. No cut-off for these calls is given here.

With `COc1ccc2sc3c(C)ccc(NCCC4CCN(C)CC4)c3c(=O)c2c1`, the Activity in data set [1] turned out to be 3.8%; in data set [2], 91.3%; in data set [3] it was 52.6%; in data set [4], 85.6%; in data set [5], 84.1%; in [6], 88.1%. Moreover, the Activity in [7] is reported as 88.5%; in data set [8], 56.1%; in [10], 48.9%; in data set [11] it was 15.8%; in data set [12], 23.8%. Besides, the outcome in data set [9] was inactive.

Values taken from ChEMBL document CHEMBL5335771, “Thioxanthenone-based derivatives as multitarget therapeutic leads for Alzheimer's disease” (Eur J Med Chem, 2023).
